Results on 1 molecule are retold here after paper PMC6860364 (British journal of haematology, 2017).

A short description of data set [1]: Blood pharmacokinetics of MRZ in RRMM patients, Cycle 1 Day 8, non-compartmental. The data set is classed as in vivo. Particulars: human, iv. The essentials:
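Relapsed/refractory myeloma patients got the test compound at 0·3–0·5 mg/m² as a 2-h IV infusion on days 1, 4, 8 and 11 of 28-day cycles, with pomalidomide and oral dexamethasone. Saline hydration ran 1 h before and 2 h after infusion. Blood was sampled on Cycle 1 Day 8 pre-dose, at 40, 80 and 120 min into infusion, and 2–90 min after its end.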

For data set [2] the following is noted: preclinical studies; ref Di et al, 2016; cited from earlier work.
The test system of data set [3] is CT-L, T-L and C-L catalytic activities of the proteasome. Kind of data set: Pharmacodynamics: proteasome activity in packed whole blood. The data set is classed as in vivo, human. The following applies: 0·4 and 0·5 mg/m^2 MRZ, study dosing schedule.
The conditions of data set [4]: historical studies; ref Harrison et al, 2016; cited from earlier work.

The term Vd denotes the apparent volume that relates the amount in the body to the concentration in plasma or blood. The term clearance denotes a measure of how efficiently the substance is removed, as volume per time. Low readings indicate inefficient removal, high ones efficient removal. The term half-life denotes the time in which the quantity being followed falls by half. In data set [1], `C[C@@]12OC(=O)[C@]1([C@@H](O)[C@@H]1C=CCCC1)NC(=O)[C@@H]2CCCl` [MRZ, Marizomib] gave a Vd of 41 to 86 L and a clearance of 4200 to 9400 mL/min. Moreover, the “ability to cross the blood brain barrier (BBB)” value in data set [2] was “crosses the BBB”. The “proteasome subunit inhibition in PWB” value in data set [3] was “Partial or complete proteasome subunit inhibition in PWB was achieved”. The half-life in data set [4] was 6 to 10 min.
